Screens as filed in PubChem BioAssay.
ALR inh: inhibitors of human sulfhydryl oxidase ALR. inhibition, % (no concentration beside the values). hit rate 3.8% among 290,000. P55789. purified ALR, DTT oxidation, H2O2 HRP-luminol luminescence;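 active means mean replicate inhibition above about 79%, with every replicate also reaching it, limit read from the data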
CAL PDZ FP-1: blocks peptide binding to the human CAL PDZ domain; inhibition, % at 24.9 µM; hit rate 0.92% among 300,000; Q9HD26; purified CAL PDZ, TMR-peptide fluorescence polarization, 1 h;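 active means mean inhibition of at least 30% with at least half of replicates also reaching 30%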;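 further: 0% = DMSO neutral control and 100% = excess unlabeled competitor peptide PRC23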
Rtt109 HAT inh: C. albicans Rtt109 histone acetyltransferase inhibition | Q5AAJ8 | inhibition, % at 34.9 µM | hit rate 0.16% among 330,000 | purified Rtt109/Vps75, ThioGlo CoA-SH fluorescence, 4 h | AID 540336;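 active means inhibition of at least 50% in every replicate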
Target sequence (Q5AAJ8 whole entry, looked up): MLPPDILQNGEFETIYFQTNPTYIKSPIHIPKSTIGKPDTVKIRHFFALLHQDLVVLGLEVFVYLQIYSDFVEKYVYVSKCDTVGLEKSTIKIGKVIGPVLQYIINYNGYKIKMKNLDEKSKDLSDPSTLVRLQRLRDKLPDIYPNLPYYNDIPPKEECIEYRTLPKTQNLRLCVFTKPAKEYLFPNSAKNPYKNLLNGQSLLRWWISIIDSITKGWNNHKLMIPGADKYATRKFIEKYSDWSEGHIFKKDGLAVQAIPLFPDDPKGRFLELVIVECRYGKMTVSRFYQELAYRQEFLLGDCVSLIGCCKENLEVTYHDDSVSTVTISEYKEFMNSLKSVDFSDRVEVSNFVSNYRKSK
CAL PDZ FP-2: blocks peptide binding to human CAL PDZ domain; purified CAL PDZ, TMR-peptide fluorescence polarization, 1 h; Q9HD26; hit rate 0.02% among 330,000; inhibition, % at 20 µM;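 active means highest replicate inhibition of at least 40%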;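 further: plate controls were DMSO neutral control wells for no effect and unlabeled competitor peptide control wells for full effect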
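material = purified tagged CAL PDZ domain construct (CerCALP) | compound dosing = 20 µM, one dose | times = 1 h at RT | measured by = fluorescence polarization from S- and P-plane intensities, G-factor corrected | read-out = inhibition from polarization loss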
DYRK1A inh: inhibitors of rat Dyrk1A kinase; Q63470; ADP-Glo luminescence, NFATc1 peptide; inhibition, % at 12.5 µM; hit rate 0.43% among 310,000; AID 504441; in the data active means inhibition above about 50%;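 further: plate controls were vehicle with enzyme for no effect and no enzyme for full effect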
An asterisk follows results filed as active; . = no result given. Hits are enriched below; roughly 4.3% of the tested compounds scored in any of these assays.

SMILES	ALR inh	CAL PDZ FP-1	Rtt109 HAT inh	CAL PDZ FP-2	DYRK1A inh
Nn1c(SCC(=O)Nc2ccc3c(c2)OCCO3)nncc1=O	89.5*	-2.9	34.5	1.3	-0.2
CC1CN(S(=O)(=O)c2cccc(C(=O)Nc3ccccc3N3CCCC3)c2)CC(C)O1 (stereo not drawn)	96.5*	-3.0	21.9	-1.5	12.2
CC(C(=O)NC(C)(C)C)N(C(=O)CS(=O)CC(=O)Nc1ccc(F)cc1)c1ccccc1F (stereo not drawn)	-8.6	33.2*	-3.3	1.4	0.8
CCOC(=O)C1CCN(S(=O)(=O)CCNC(=O)c2cccc(OC)c2)CC1	-0.7	-0.1	-3.1	-2.0	-0.8
CCCCNC(=O)COc1ccccc1[N+](=O)[O-]	-1.8	0.7	.	-1.8	2.6
COc1ccc(N2CCN(CCNC(=O)CCS(=O)(=O)c3cccc4nsnc34)CC2)cc1	94.2*	.	.	.	.
O=C1COc2ccc(S(=O)(=O)CCC(=O)N3CCN(c4ccccc4)CC3)cc2N1	98.4*	0.6	-2.8	-2.6	-5.2
COc1ccccc1NCCC(=O)OCC(=O)NC1CC1	98.6*	-2.4	-1.4	-2.7	-0.3
Cc1ccc(C(=O)NC(=S)NNC(=O)c2ccccc2[N+](=O)[O-])cc1	98.7*	.	3.6	-0.4	-1.7
COc1cc(CNc2ccc3[nH]c(=O)[nH]c3c2)cc(Br)c1OCc1ccc(F)cc1	19.2	-3.6	-4.5	1.8	2.7
COc1ccc(N2CCN(C(=O)CCCn3nnnc3CN3CCOCC3)C(C)C2)cc1 (stereo not drawn)	99.0*	.	0.7	-0.1	.
CC1CCCCC1NC(=O)Cn1ncc2ccccc21 (stereo not drawn)	97.5*	-4.3	-15.0	-0.2	-1.8
O=C(CC12CC3CC(CC(C3)C1)C2)Nc1ccccc1N1CCOCC1	-4.1	-1.3	-1.4	-5.3	-4.1
O=C(NC1CCN(S(=O)(=O)c2cccc(F)c2)CC1)c1cccc(F)c1	0.7	-3.1	-1.5	0.2	1.6
O=C(NC(Cc1ccccc1)C(=O)O)c1ccco1 (stereo not drawn)	-7.7	31.7*	5.1	0.4	1.5
COc1ccccc1/C=C/C=C(\C#N)C(=O)NC(C)c1ccccc1 (stereo not drawn)	-1.5	0.6	16.9	-0.5	1.7
Cc1cc(C(=O)NNc2ccc(C)c(C)c2)no1	99.1*	-4.2	5.8	-0.8	-0.2
O=C(O)c1cnc(-c2ccccc2)nc1Sc1ccccc1Cl	98.2*	-6.0	0.6	-2.1	9.1
O=C(COC(=O)c1ccccn1)Nc1ccc2c(c1)OCCO2	-4.0	56.3*	11.9	-0.6	-3.9
O=C(COC(=O)c1ccc(S(=O)(=O)N2CCCC2)cc1)Nc1ccc(Cl)cc1	-8.1	-0.3	-5.6	-1.7	.
COc1ccc(-c2oc3cc(OC(C)=O)cc(OC(C)=O)c3c(=O)c2OC)cc1	.	-2.5	-4.6	-4.1	.
COc1cc(C(=O)N/N=C/c2ccc(OC(=O)c3ccccc3Cl)c(OC)c2)ccc1O	14.3	.	5.8	-1.8	.
O=C(C1CC(=O)N(c2ccc3c(c2)OCCO3)C1)N1CCN(c2ccccc2O)CC1 (stereo not drawn)	83.8*	-7.4	17.0	-0.5	2.7
Cc1cc(C(=O)NCCc2ccc(Cl)cc2)no1	1.2	0.7	-7.7	-1.0	-2.3
Cc1n[nH]c(C)c1CCC(=O)N/N=C/C=C/c1ccccc1	-0.3	-3.4	5.9	-3.0	-1.4
SMILES	ALR inh	CAL PDZ FP-1	Rtt109 HAT inh	CAL PDZ FP-2	DYRK1A inh
CCOC(=O)c1nnc(-c2ccc(C)cc2)nc1Sc1cccc(Cl)c1	.	-1.4	4.3	-1.1	-8.8
C#CCOCCOCCOCCNc1nc(N2CCN(C(=O)CCCCCCCCCCNC(=O)[C@H]([C@@H](C)CC)n3cc(CCCCCN)nn3)CC2)nc(N2CCN(C(=O)CCCCCCCCCCNC(=O)[C@@H]([C@H](C)CC)n3cc(CCCCCN)nn3)CC2)n1	8.3	.	.	.	.
CCCNC(=S)NNC(=O)c1cc(-c2cccnc2)nc2ccccc12	7.7	-0.5	6.6	0.0	14.4
O=C(CSc1ccc(F)cc1)N1CCC(c2nc3ccccc3s2)CC1	0.0	.	4.0	-0.2	20.4
COc1ccc(NC(=O)c2ccc(Oc3ncccn3)cc2)cc1	9.4	-4.0	-8.2	-1.8	-2.3
Cc1c(O)ccc2c3c(c(=O)oc12)CCCC3	0.7	-3.7	-18.4	-0.8	9.3
CSCCC(NC(N)=O)C(=O)NCc1ccccc1Cl (stereo not drawn)	-6.8	38.2*	-20.4	.	14.5
COc1ccc(-c2nc(CCl)cs2)cc1	.	.	4.9	-0.5	-2.6
CSc1nnc(-c2cccs2)n1C	-1.1	-3.5	-0.3	.	-1.6
